PubChem BioAssay
Results filed as inconclusive are left out.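 Rule for the calls, unless noted: active = RAM network inhibition above 8.4% in each of two replicates, 3 SD over the compound average; inconclusive = above 8.4% inhibition in only one replicate; inactive = 8.4% inhibition or less in each replicate.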

What was measured:
[1] = S. cerevisiae growth inhibition in permissive medium (OD615), pilot counter-assay for S. cerevisiae lifespan shortening project, permissive growth control (AID 705;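 active = growth inhibition above 25% in both replicates, a cutoff set 3 SD above the mean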); settings: OD615, 24 h, at 10 µM, active compounds read high
Outline: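 System: Engineered DeaD yeast | Buffer or medium: SC raffinose/galactose permissive medium | Incubation: Cells pre-grown 4 h, then 24 h compound exposure, 30 °C humidified | Measured by: Absorbance (optical density) at 615 nm | Read-out: Reduction in yeast growth (OD615)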

[2] = S. cerevisiae growth inhibition in restrictive medium, OD615, pilot screen, restrictive growth control, yeast lifespan reduction project (AID 706;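 active = growth inhibition above a set limit, 3 SD over mean compound inhibition, in both replicates, cut at about 43% in these data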;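 note: modified DeaD lifespan yeast strain shifted to restrictive glucose medium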); settings: OD615, 48 h, at 10 µM, active compounds read high
Outline: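 Material: modified S. cerevisiae; Medium: glucose-based CSMM-D restrictive medium; Compound dosing: one concentration, 10 µM final, 0.25% DMSO; Incubation: 48 h compound exposure at 30 °C; Measured by: OD615.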

[3] = doxorubicin toxicity protection in MRP-1 cells – H69AR cells, CellTiter-Glo, duplicate, MRP-1 activator project, pilot screen (AID 807;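 active = viability increase at or above a cutoff of the median across tested compounds plus 3 SD, cut at about 8.5% in these data, passing the limit was not always enough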;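 note: compound pretreatment 18-22 h then 72 h combined with doxorubicin; 0% = doxorubicin alone and 100% = vehicle without doxorubicin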); settings: H69AR viability with doxorubicin, CellTiter-Glo luminescence; at 10 µM; active compounds read high
[4] = viability of HCT116 without oncogenic beta-catenin – human colon tumor cells, pilot screen (AID 823;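 active = cell viability at or below a set limit in both duplicate runs, the limit being the all-compound median minus 4 SD, cut at about 23% in these data, passing the limit was not always enough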;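 note: 0% = wells killed by 20 µM Hyamine and 100% = untreated DMSO cell wells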); settings: HCT116 beta-catenin knockout viability, CellTiter-Glo, 60 h; at 10 µM; active compounds read low
[5] = viability of PTEN-null HCT116 cells – cell-based, HCT116 clonal line, CellTiter-Glo, pilot screen (AID 824;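 active = viability at or below 27.92% in each of two runs, the all-compound median minus 4 SD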;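 note: 0% = 20 µM Hyamine control and 100% = vehicle cell control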); settings: HCT116 PTEN-deleted viability, 60 h, at 10 µM, active compounds read low
[6] = RAM pathway blockade in budding yeast – dse1pr::URA3 reporter, 5-FOA selection, pilot screen (AID 869;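 active = inhibition over a set limit, the all-compound mean plus 3 SD, in both replicate runs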;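 note: 0% = DMSO wells with no growth and 100% = 10 µM 1-NA-PP1 with full growth; RAM network block rescues cells from 5-FOA so hits raise OD615 growth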); settings: S. cerevisiae dse1pr::URA3 5-FOA growth, OD615, 2 d; at 10 µM; active compounds read high; strain carries analog-sensitive mutant Cbk1 kinase
[7] = RAM signaling pathway blockade in yeast – S. cerevisiae, Pdr1DBD-CYC8 efflux-inhibited sensitized strain, primary screen (AID 1298);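 note: 0% = DMSO untreated cells without growth and 100% = 10 µM 1-NA-PP1 full growth; higher means more yeast growth rescued from 5-FOA killing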; settings: S. cerevisiae cbk1-as DSE1-URA3 strain, 5-FOA growth OD615, 2 d; at 50 µM; active compounds read high

S=c1sc2c(N3CCOCC3)ncnc2n1-c1ccccc1
inactive: growth inhibition [1] -11.6% | growth inhibition [2] 8.65% | viability increase [3] -3.12% | viability [4] 102% | viability [5] 94.9% | inhibition [6] 1.64% | RAM network inhibition [7] 4.8%

O=C1c2ccccc2-c2ncnc3c(N4CCOCC4)cc(N4CCOCC4)c1c23
inactive: growth inhibition [1] -12.8% | growth inhibition [2] -3.37% | viability increase [3] -7.53% | viability [4] 79.2% | viability [5] 80.9% | inhibition [6] -0.74% | RAM network inhibition [7] -1.52%

Nc1nc(N2CCOCC2)nc(N(c2ccccc2)c2ccccc2)n1
inactive: growth inhibition [1] -17.1% | growth inhibition [2] -9.3% | viability increase [3] -1.89% | viability [4] 107% | viability [5] 92.4% | inhibition [6] 1.93% | RAM network inhibition [7] 1.9%

COc1ccc(C(=O)c2coc3ccc(O)c(CN(C)C)c23)cc1
inactive: growth inhibition [1] -15% | growth inhibition [2] -11.6% | viability increase [3] -2.46% | viability [4] 84.4% | viability [5] 76.1% | inhibition [6] 0.74% | RAM network inhibition [7] -1.93%

O=C1CC(C(=O)Nc2nccs2)C(c2ccccc2)O1 (stereo unspecified)
inactive: growth inhibition [1] -4.84% | growth inhibition [2] -14.8% | viability increase [3] -0.76% | viability [4] 107% | viability [5] 99.3% | inhibition [6] 0.94% | RAM network inhibition [7] 0.09%

CCCn1c(CNc2ccc(Br)cc2)nc2ccccc21
inactive: growth inhibition [1] -11.7% | growth inhibition [2] -9.32% | viability increase [3] -3.5% | viability [4] 88.2% | viability [5] 82.7% | inhibition [6] 1.47% | RAM network inhibition [7] 1.62%

Cc1ccc2cc(CCNC(=O)C3CCCC3)c(=O)[nH]c2c1
inactive: growth inhibition [1] -7.07% | growth inhibition [2] -9.72% | viability increase [3] 1.09% | viability [4] 107% | viability [5] 98.2% | inhibition [6] 3.17% | RAM network inhibition [7] 4.58%

CC(=O)N1C(C(=O)O)CSC1c1ccc(C)cc1 (stereo unspecified)
inactive: growth inhibition [1] 4.69% | growth inhibition [2] 8.76% | viability increase [3] -0.04% | viability [4] 95.3% | viability [5] 95.6% | inhibition [6] -0.43% | RAM network inhibition [7] -1.41%

Cc1ccnc(N2C(=O)c3ccccc3C2Nc2ccc3c(c2)OCCO3)c1 (stereo unspecified)
inactive: growth inhibition [1] -12.4% | growth inhibition [2] 3.42% | viability increase [3] 1.16% | viability [4] 99.7% | viability [5] 90.1% | inhibition [6] 0.135% | RAM network inhibition [7] 3.93%

Cc1c(NC(=O)C2CCN(S(=O)(=O)c3ccccc3)CC2)c(=O)n(-c2ccccc2)n1C
inactive: growth inhibition [1] -3.65% | growth inhibition [2] -4.28% | viability increase [3] -2.25% | viability [4] 96.5% | viability [5] 88.8% | inhibition [6] 1.45% | RAM network inhibition [7] 6.15%

CC(=O)Oc1c(Cl)c(N2CCOCC2)c(OC(C)=O)c2ccccc12
inactive: growth inhibition [1] -22.8% | growth inhibition [2] -7.78% | viability increase [3] -6.81% | viability [4] 70.4% | viability [5] 79% | inhibition [6] -0.75% | RAM network inhibition [7] 2.47%

CCOC(=O)Nc1ccccc1C(=O)N1CCOCC1
inactive: growth inhibition [1] -8.68% | growth inhibition [2] -2.7% | viability increase [3] -0.42% | viability [4] 97.5% | viability [5] 98% | inhibition [6] 1.89% | RAM network inhibition [7] 2.52%

CCc1cc(C(=O)Cc2cnn(-c3ccccc3)c2)c(O)cc1O
inactive: growth inhibition [1] -6.31% | growth inhibition [2] -9.12% | viability increase [3] -2.95% | viability [4] 101% | viability [5] 99.1% | inhibition [6] 1.42% | RAM network inhibition [7] 3.54%

Cc1ccc2c(c1)N(CCCC(=O)NCc1ccc3c(c1)OCO3)C(=O)CO2
inactive: growth inhibition [1] -5.25% | growth inhibition [2] -25.1% | viability increase [3] -6.26% | viability [4] 95.4% | viability [5] 83.9% | inhibition [6] 0.43% | RAM network inhibition [7] 1.64%

Cc1ccc(S(=O)(=O)NC2OC(=O)C(Cl)=C2Cl)cc1 (stereo unspecified)
inactive: growth inhibition [1] -17.3% | growth inhibition [2] 10.1% | viability increase [3] -3.7% | viability [4] 86.4% | viability [5] 104% | inhibition [6] 0.495% | RAM network inhibition [7] 2.08%

COc1ccc(CCN2CC34C=CC(O3)C(C(=O)NCc3ccccc3)C4C2=O)cc1OC (stereo unspecified)
inactive: growth inhibition [1] -2.83% | growth inhibition [2] -11.6% | viability increase [3] -1.24% | viability [4] 95.2% | viability [5] 93.9% | inhibition [6] 0.89% | RAM network inhibition [7] 9.27%

CCn1c2ccccc2c2cc(NC(=O)C3CCN(S(=O)(=O)c4cccs4)CC3)ccc21
inactive: growth inhibition [1] -8.9% | growth inhibition [2] -16.2% | viability increase [3] -5.99% | viability [4] 59.3% | viability [5] 66.2% | inhibition [6] 0.19% | RAM network inhibition [7] 4.66%

COc1ccc(NC(=O)C2CCN(S(=O)(=O)c3cccc4cccnc34)CC2)cc1
inactive: growth inhibition [1] -4.51% | growth inhibition [2] 3.15% | viability increase [3] 1.75% | viability [4] 102% | viability [5] 101% | inhibition [6] 2.21% | RAM network inhibition [7] 0.67%

COc1ccc(-n2nnc3c(=O)n(CC(=O)N4CCCCC4)cnc32)cc1
inactive: growth inhibition [1] -0.235% | growth inhibition [2] 4.3% | viability increase [3] -0.73% | viability [4] 96.1% | viability [5] 94.6% | inhibition [6] 0.975% | RAM network inhibition [7] -0.05%

COc1ccc(C(C#N)Nc2ccccc2OC)cc1 (stereo unspecified)
inactive: growth inhibition [1] -7.99% | growth inhibition [2] -12.7% | viability increase [3] -2.75% | viability [4] 80.9% | viability [5] 96% | inhibition [6] 0.35% | RAM network inhibition [7] 2.51%

C(=N\c1nc2ccccc2n1Cc1ccccc1)/c1cccs1
inactive: growth inhibition [1] -3.85% | growth inhibition [2] -3.94% | viability increase [3] -3.85% | viability [4] 88.7% | viability [5] 88.6% | inhibition [6] 1.94% | RAM network inhibition [7] 4.3%

Cc1cccc(C)c1N1C(=O)c2ccccc2C1=O
inactive: growth inhibition [1] -6.34% | growth inhibition [2] -3.44% | viability increase [3] -1.87% | viability [4] 105% | viability [5] 92.7% | inhibition [6] 0.535% | RAM network inhibition [7] 2.47%

CN(C)c1ccc(C2N3CC4(C)CN2CC(C)(C3)C4O)cc1 (stereo unspecified)
inactive: growth inhibition [1] -21.5% | growth inhibition [2] -10.9% | viability increase [3] 0.46% | viability [4] 101% | viability [5] 99% | inhibition [6] 2.33% | RAM network inhibition [7] 2.42%

CCSc1nnc(NC(=O)c2cccc(OCc3c(C)noc3C)c2)s1
inactive: growth inhibition [1] 1.08% | growth inhibition [2] 21.9% | viability increase [3] 0.55% | viability [4] 98.2% | viability [5] 92.6% | inhibition [6] 2.79% | RAM network inhibition [7] 4.07%

CCn1c(SCC(=O)NCC2CCCO2)nc2c(c1=O)SC(C)C2 (stereo unspecified)
inactive: growth inhibition [1] -2.03% | growth inhibition [2] -29.9% | viability increase [3] -1.87% | viability [4] 103% | viability [5] 98% | inhibition [6] 0.93% | RAM network inhibition [7] 2.66%

CCOc1cc(C(=O)Nc2nnc(C)s2)cc(OCC)c1OCC
inactive: growth inhibition [1] -0.31% | growth inhibition [2] 0.555% | viability increase [3] -4.22% | viability [4] 108% | viability [5] 97.7% | inhibition [6] 0.43% | RAM network inhibition [7] 0.63%

COc1ccc(S(=O)(=O)Cc2ccc(C(=O)NCc3ccc(F)cc3)o2)cc1
inactive: growth inhibition [1] -13.6% | growth inhibition [2] -14.1% | viability increase [3] -0.39% | viability [4] 92.2% | viability [5] 87.5% | inhibition [6] 0.735% | RAM network inhibition [7] 2.4%

COc1cc2c(C(=O)NCc3ccccn3)cn(CC(C)C)c(=O)c2cc1OC
inactive: growth inhibition [1] -6.14% | growth inhibition [2] -28.3% | viability increase [3] -3.77% | viability [4] 104% | viability [5] 92.4% | inhibition [6] 1.55% | RAM network inhibition [7] 1.16%

COc1ccc(S(=O)(=O)N2Cc3ccccc3CC2C(=O)O)cc1OC (stereo unspecified)
inactive: growth inhibition [1] 6.5% | growth inhibition [2] 3.09% | viability increase [3] 0.39% | viability [4] 104% | viability [5] 96.1% | inhibition [6] 1.33% | RAM network inhibition [7] 5.1%

Cc1ccc(-c2cc3c(nn2)-c2ccccc2C3=O)cc1
inactive: growth inhibition [1] -17% | growth inhibition [2] -5.93% | viability increase [3] -6.54% | viability [4] 53.4% | viability [5] 49.6% | inhibition [6] 4.56% | RAM network inhibition [7] 7.67%

CCCCN(C)C(=O)c1ccc2c(c1)N(CC)C(=O)c1ccccc1S2(=O)=O
inactive: growth inhibition [1] -2.31% | growth inhibition [2] 3.19% | viability increase [3] -1.45% | viability [4] 87.8% | viability [5] 91.2% | inhibition [6] 1.74% | RAM network inhibition [7] 4.11%

CCN1C(=O)NC(c2cccnc2)C(C(=O)OC)=C1C (stereo unspecified)
inactive: growth inhibition [1] -17.7% | growth inhibition [2] -5.54% | viability increase [3] -1.3% | viability [4] 99.5% | viability [5] 99.9% | inhibition [6] 0.735% | RAM network inhibition [7] 0.25%

CCC/C(O)=C1\C(=O)CC(C)(C)CC1=Nc1ccccc1OC
inactive: growth inhibition [1] -18.3% | growth inhibition [2] -21.1% | viability increase [3] -2.83% | viability [4] 87.6% | viability [5] 87% | inhibition [6] 3.95% | RAM network inhibition [7] 9.85%
